ChEMBL document CHEMBL1126141, “Substituted 4,6-diaminoquinolines as inhibitors of C5a receptor binding” (J Med Chem, 1992)
Values after ≈ are worked out from the molar mass of the structure shown.

How the values were obtained:
[1] = biological target: T1, C5a anaphylatoxin chemotactic receptor 1 (Homo sapiens, UniProt P21730); assay: Ability to inhibit binding of radiolabeled C5a anaphylatoxin to intact membrane bound receptor from human neutrophils.
T1 sequence (P21730 whole entry): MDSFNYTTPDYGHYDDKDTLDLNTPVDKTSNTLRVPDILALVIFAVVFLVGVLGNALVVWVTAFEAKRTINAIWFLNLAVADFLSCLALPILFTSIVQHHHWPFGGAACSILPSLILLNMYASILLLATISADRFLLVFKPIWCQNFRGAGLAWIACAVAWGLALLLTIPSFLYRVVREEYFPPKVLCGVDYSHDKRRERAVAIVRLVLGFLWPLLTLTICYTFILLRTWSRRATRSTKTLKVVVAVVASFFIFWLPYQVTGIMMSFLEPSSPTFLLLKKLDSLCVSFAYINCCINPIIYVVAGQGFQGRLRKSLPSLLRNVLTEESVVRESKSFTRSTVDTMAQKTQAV
How it was run: (§1)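 Buffer was HBSS with 10 mM pMSF and 0.5% BSA, HEPES pH 7.2. Compounds were added from 1% aqueous DMSO. Filtration used polyethyleneimine-soaked GF filters, read by gamma counting. Nonspecific binding was set with ≥20 ng unlabeled C5a. IC50 came from a four-parameter logistic fit.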

Homo sapiens [2] = organism: Homo sapiens; assay: Compound was tested for the inhibition of fMLF- induced human neutrophil activation; type: functional
How it was run: (§2)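 Freshly isolated human PMN (Ficoll-Hypaque, erythrocytes lysed with NH4Cl/EDTA/KHCO3), 4×10^5/mL in HBSS. Preincubated with compound or 1% aqueous DMSO 20 min at 37 °C, then cytochalasin B (5 μg/mL final) 5 min. Stimulated 5 min at 37 °C with C5a or fMLF, or no stimulus for nonspecific release. MPO read with dimethoxybenzidine/H2O2 at pH 6.0, azide-quenched at 2 min, A450. Duplicate or triplicate.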

Homo sapiens [3] = organism: Homo sapiens; assay: Compound was tested for the inhibition of C5a- induced human neutrophil activation; type: functional; how it was run: as §2
Myeloperoxidase = biological target: T2, Myeloperoxidase (Homo sapiens, UniProt P05164); assay: Compound was tested for the induction of nonspecific myeloperoxidase (MPO) release; type: functional; how it was run: as §2
T2 sequence (P05164 whole entry): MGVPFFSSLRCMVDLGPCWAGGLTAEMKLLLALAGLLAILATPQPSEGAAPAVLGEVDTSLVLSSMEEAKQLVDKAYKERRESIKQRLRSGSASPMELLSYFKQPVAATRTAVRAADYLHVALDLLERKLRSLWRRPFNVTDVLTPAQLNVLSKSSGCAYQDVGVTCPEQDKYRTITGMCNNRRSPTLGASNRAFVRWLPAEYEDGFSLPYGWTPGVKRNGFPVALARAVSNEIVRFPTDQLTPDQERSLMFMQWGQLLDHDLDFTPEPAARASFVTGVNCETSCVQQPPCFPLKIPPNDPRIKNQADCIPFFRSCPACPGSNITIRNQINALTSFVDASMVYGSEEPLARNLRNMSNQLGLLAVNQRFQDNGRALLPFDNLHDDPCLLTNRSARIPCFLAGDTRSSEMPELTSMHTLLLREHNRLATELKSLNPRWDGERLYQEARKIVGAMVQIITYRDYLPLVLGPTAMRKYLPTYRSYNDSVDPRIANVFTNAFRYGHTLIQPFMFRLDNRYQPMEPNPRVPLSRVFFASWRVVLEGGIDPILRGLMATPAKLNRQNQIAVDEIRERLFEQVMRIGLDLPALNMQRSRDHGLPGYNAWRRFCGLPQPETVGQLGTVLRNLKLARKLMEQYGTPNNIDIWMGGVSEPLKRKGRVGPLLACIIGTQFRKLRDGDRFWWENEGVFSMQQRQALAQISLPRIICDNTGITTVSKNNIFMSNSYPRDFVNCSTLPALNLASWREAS

[4] = biological target: T1, C5a anaphylatoxin chemotactic receptor 1; assay: Compound was tested for its ability to inhibit binding of radiolabeled C5a anaphylatoxin chemotactic receptor to intact membrane bound receptor from human neutrophils.; insoluble; how it was run: as §1

Cc1cc(N)c2cc(NC(=O)c3ccc4ccccc4c3)ccc2n1
IC50 [1]: 91.6 µM

Cc1cc(N)c2cc(C(=O)NCc3ccccc3)ccc2n1
IC50 [1]: > 343 µM

Cc1cc(N)c2cc(NC(=O)CC(=O)Nc3ccc4nc(C)cc(N)c4c3)ccc2n1
IC50 [1]: 43.4 µM

Cc1cc(N)c2cc(NC(=O)/C=C/c3c(Cl)cccc3Cl)ccc2n1
EC50 (Homo sapiens [2]): 4 µg/mL (≈ 10.7 µM)
IC50 [1]: 21.5 µM
EC50 (Homo sapiens [3]): 4 µg/mL (≈ 10.7 µM)

Cc1cc(N)c2cc(NC(=O)CCc3ccccc3)ccc2n1
IC50 [1]: > 327 µM

Cc1cc(N)c2cc(NC(=O)/C=C/c3ccccc3Cl)ccc2n1
EC50 (Homo sapiens [2]): 5 µg/mL (≈ 14.8 µM)
IC50 [1]: 35.5 µM
EC50 (Homo sapiens [3]): 4 µg/mL (≈ 11.8 µM)

Cc1cc(N)c2cc(NC(=O)C(=O)Nc3ccc4nc(C)cc(N)c4c3)ccc2n1
IC50 [1]: 4.99 µM
EC50 (Homo sapiens [3]): 4 µg/mL (≈ 9.99 µM)

Cc1cc(NCc2ccccc2)c2cc(NC(=O)/C=C/c3ccccc3Cl)ccc2n1
EC50 (Homo sapiens [2]): < 3 µg/mL
IC50 [1]: > 234 µM
EC50 (Myeloperoxidase): 11.7 µM
EC50 (Homo sapiens [3]): < 3 µg/mL

COc1cc(C)nc2ccc(NC(=O)/C=C/c3ccccc3Cl)cc12
IC50 [1]: > 142 µM

Cc1cc(NCc2ccccc2)c2cc(NC(=O)C(=O)Nc3ccc4nc(C)cc(NCc5ccccc5)c4c3)ccc2n1
IC50 [1]: > 86.1 µM

Cc1ccc2cc(NC(=O)Nc3ccc4nc(C)ccc4c3)ccc2n1
IC50 [1]: > 146 µM

Cc1cc(N)c2cc(NC(=O)/C=C/c3ccccc3C(F)(F)F)ccc2n1
EC50 (Homo sapiens [2]): 4 µg/mL (≈ 10.8 µM)
IC50 [1]: 24.2 µM
EC50 (Homo sapiens [3]): 4 µg/mL (≈ 10.8 µM)

Cc1cc(N)c2cc(N)ccc2n1
IC50 [1]: > 577 µM

Cc1cc(N)c2cc(NC(=O)CCCCCCCCC(=O)Nc3ccc4nc(C)cc(N)c4c3)ccc2n1
IC50 [1]: > 97.5 µM

CCCCCCCCNC(=O)c1ccc2nc(C)cc(N)c2c1
IC50 [1]: > 319 µM

Cc1cc(N)c2cc(NC(=O)/C=C/c3cccc(C(F)(F)F)c3)ccc2n1
IC50 [1]: 10.8 µM

Cc1cc(N)c2cc(NC(=O)Nc3ccc4nc(C)cc(N)c4c3)ccc2n1 [AMINOQUINURIDE]
IC50 [1]: 8.86 µM
EC50 (Homo sapiens [3]): 15 µg/mL (≈ 40.3 µM)

CCCCCCCC(=O)Nc1ccc2nc(C)cc(N)c2c1
IC50 [1]: 100 µM

Cc1cc(N)c2cc(NC(=O)CCCCC(=O)Nc3ccc4nc(C)cc(N)c4c3)ccc2n1
IC50 [1]: > 110 µM

Cc1cc(NCc2ccccc2)c2cc(N)ccc2n1
IC50 [1]: > 380 µM

CCCC(=O)Nc1ccc2nc(C)cc(N)c2c1
IC50 [1]: > 411 µM

Cc1cc(N)c2cc(NC(=O)/C=C/c3ccccc3)ccc2n1
IC50 [1]: 98.9 µM

Cc1cc(N)c2cc(NC(=O)/C=C/c3ccc(C(F)(F)F)cc3)ccc2n1
IC50 [1]: 18.8 µM

Cc1cc(NCc2ccccc2)c2cc(NC(=O)/C=C/c3ccccc3C(F)(F)F)ccc2n1
IC50 [1]: > 217 µM

Cc1cc(N)c2cc(NC(=O)/C=C/c3c(F)c(F)c(F)c(F)c3F)ccc2n1
IC50 [4]: Not Active

CCCCCCCCNc1cc(C)nc2ccc(NC(=O)/C=C/c3ccccc3Cl)cc12
IC50 [1]: > 222 µM

Cc1cc(N)c2cc(NC(=O)c3ccccc3)ccc2n1
IC50 [1]: > 361 µM
